Experiments:
Homo sapiens [1] = organism: Homo sapiens; assay: Inhibition of collagen-induced platelet aggregation in human platelet rich plasma; assay type: functional
Procedure, shortened: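 PRP and PPP were prepared from human blood by centrifugation at 1000 rpm and 4000 rpm respectively, each for 10 min at 10 °C. PRP was adjusted to […]. Collagen was 0.53 µg/mL final. Optical density of stirred PRP was recorded for 4 min, at least in duplicate. PRP and PPP set 0% and 100% light transmission. EC50 was taken from the concentration–inhibition curve.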

Thromboxane A2 receptor [2] = target: T1, Thromboxane A2 receptor (Homo sapiens, UniProt P21731); assay: TXA2 receptor antagonism, measured by the displacement of [3H]SQ29,548 from the PGH-2/TXA-2 receptor on human platelets; assay type: functional
T1 sequence (P21731 whole entry): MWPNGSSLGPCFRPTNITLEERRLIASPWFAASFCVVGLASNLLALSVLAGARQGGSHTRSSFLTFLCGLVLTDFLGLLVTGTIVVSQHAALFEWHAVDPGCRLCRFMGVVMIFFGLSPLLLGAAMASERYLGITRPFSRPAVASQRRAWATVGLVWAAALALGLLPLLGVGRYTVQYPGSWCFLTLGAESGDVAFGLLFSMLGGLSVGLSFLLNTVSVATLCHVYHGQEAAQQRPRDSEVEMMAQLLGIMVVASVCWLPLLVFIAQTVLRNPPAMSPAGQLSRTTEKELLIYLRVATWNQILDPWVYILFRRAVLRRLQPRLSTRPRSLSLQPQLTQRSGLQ
Procedure, shortened: (§1)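 Human gel-filtered platelets were used. Nonspecific binding was defined with U 46,619 at 30 µM final in place of the test compound. IC50 is the concentration giving 50% displacement of [³H]SQ 29,548.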

Thromboxane-A synthase = target: T2, Thromboxane-A synthase (Homo sapiens, UniProt P24557); assay: TXA2 synthetase inhibition measured by the inhibition of TXB2 formation by human gel-filtered platelets incubated with [14C]arachidonic acid
T2 sequence (P24557 whole entry): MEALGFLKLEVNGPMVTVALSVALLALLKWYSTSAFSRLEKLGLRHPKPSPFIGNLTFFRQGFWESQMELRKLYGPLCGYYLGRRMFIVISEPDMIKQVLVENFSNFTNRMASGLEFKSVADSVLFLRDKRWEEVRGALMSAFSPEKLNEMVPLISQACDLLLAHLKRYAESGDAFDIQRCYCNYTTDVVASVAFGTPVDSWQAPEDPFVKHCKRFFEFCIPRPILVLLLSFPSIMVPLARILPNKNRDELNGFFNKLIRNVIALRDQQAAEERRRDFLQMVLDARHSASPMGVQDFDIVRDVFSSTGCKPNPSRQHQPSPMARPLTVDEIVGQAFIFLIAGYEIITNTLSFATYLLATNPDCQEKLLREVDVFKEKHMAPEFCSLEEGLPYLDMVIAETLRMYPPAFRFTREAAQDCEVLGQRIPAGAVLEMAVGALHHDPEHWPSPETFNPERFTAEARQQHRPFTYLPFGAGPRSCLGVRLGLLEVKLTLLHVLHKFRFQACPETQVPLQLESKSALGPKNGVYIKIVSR

Homo sapiens [3] = organism: Homo sapiens; assay: In vitro inhibition of collagen-induced platelet aggregation in human platelet-rich plasma (PRP) at 273 uM; assay type: functional
Homo sapiens [4] = organism: Homo sapiens; assay: In vitro inhibition of collagen-induced platelet aggregation in human platelet-rich plasma (PRP) at 291 uM; assay type: functional
Homo sapiens [5] = organism: Homo sapiens; assay: In vitro inhibition of collagen-induced platelet aggregation in human platelet-rich plasma (PRP) at 278uM; assay type: functional
Thromboxane A2 receptor [6] = target: T1, Thromboxane A2 receptor; assay: TXA2 receptor antagonism, measured by the displacement of [3H]SQ-29548 from the PGH-2/TXA-2 receptor on human platelets; assay type: functional; procedure, shortened: as §1

Row | SMILES | EC50 (Homo sapiens [1]) [µM] | IC50 (Thromboxane A2 receptor [2]) [µM] | IC50 (Thromboxane-A synthase) [µM] | also measured
1 | O=C(O)CCCCCO/N=C(\c1ccccc1)c1ccncn1 | 112 | 5 | > 10 | –
2 | O=C(O)CCCCO/N=C(\c1cccc(C(F)(F)F)c1)c1cnccn1 | 190 | 11 | 0.006 | –
3 | O=C(O)CCCCO/N=C(\c1ccccc1)c1ncccn1 | – | – | > 100 | inhibition at 273 µM (Homo sapiens [3]): 0%
4 | O=C(O)CCCCCO/N=C(/c1cccc(C(F)(F)F)c1)c1ccncn1 | 184 | – | – | –
5 | O=C(O)CCCCCO/N=C(\c1cccc(C(F)(F)F)c1)c1ccncn1 | 25 | 1.1 | > 10 | –
6 | O=C(O)CCCCCO/N=C(/c1ccccc1)c1cncnc1 | 127 | 8.8 | > 10 | –
7 | O=C(O)CCCCO/N=C(\c1cccc(C(F)(F)F)c1)c1cccnn1 | 78 | 10 | > 100 | –
8 | O=C(O)CCCO/N=C(/c1ccccc1)c1ccncn1 | – | – | – | inhibition at 273 µM (Homo sapiens [3]): 38%
9 | O=C(O)CCCO/N=C(/c1ccccc1)c1cncnc1 | – | – | – | inhibition at 273 µM (Homo sapiens [3]): 17%
10 | O=C(O)CCCCO/N=C(/c1cccc(C(F)(F)F)c1)c1ncccn1 | 214 | 52 | > 10 | –
11 | O=C(O)CCCCO/N=C(\c1ccccc1)c1ccnnc1 | 227 | 33 | 0.26 | –
12 | O=C(O)CCCO/N=C(/c1ccccc1)c1ccnnc1 | – | – | – | inhibition at 273 µM (Homo sapiens [3]): 21%
13 | O=C(O)CCCCO/N=C(/c1ccccc1)c1cnccn1 | 94 | 24 | 0.62 | –
14 | O=C(O)CCCCCO/N=C(/c1cccc(C(F)(F)F)c1)c1cnccn1 | – | – | – | inhibition at 291 µM (Homo sapiens [4]): 47%
15 | O=C(O)CCCO/N=C(/c1ccccc1)c1cccnn1 | – | – | – | inhibition at 273 µM (Homo sapiens [3]): 2%
16 | O=C(O)CCCO/N=C(\c1ccccc1)c1cccnn1 | – | – | – | inhibition at 273 µM (Homo sapiens [3]): 4%
17 | O=C(O)CCCO/N=C(\c1ccccc1)c1ccncn1 | – | – | – | inhibition at 273 µM (Homo sapiens [3]): 34%
18 | O=C(O)CCCO/N=C(/c1ccccc1)c1ncccn1 | – | – | – | inhibition at 273 µM (Homo sapiens [3]): 0%

Row | SMILES | EC50 (Homo sapiens [1]) [µM] | IC50 (Thromboxane A2 receptor [2]) [µM] | IC50 (Thromboxane-A synthase) [µM] | also measured
19 | O=C(O)CCCCCO/N=C(/c1ccccc1)c1ncccn1 | – | – | – | inhibition at 273 µM (Homo sapiens [3]): 0%
20 | O=C(O)CCCCCO/N=C(/c1ccccc1)c1cnccn1 | 216 | – | – | –
21 | O=C(O)CCCCCO/N=C(\c1cncnc1)c1cccc(C(F)(F)F)c1 | 291 | – | – | –
22 | O=C(O)CCCCO/N=C(/c1ccnnc1)c1cccc(C(F)(F)F)c1 | 52 | 6 | 0.016 | –
23 | O=C(O)CCCO/N=C(\c1ccccc1)c1ncccn1 | – | – | – | inhibition at 273 µM (Homo sapiens [3]): 0%
24 | O=C(O)CCCCO/N=C(/c1ccccc1)c1ccncn1 | 255 | 25 | > 100 | –
25 | O=C(O)CCCCCO/N=C(/c1ccccc1)c1cccnn1 | 204 | – | – | –
26 | O=C(O)CCCCCO/N=C(/c1ccnnc1)c1cccc(C(F)(F)F)c1 | 186 | 29 | 0.693 | –
27 | O=C(O)CCCO/N=C(\c1ccccc1)c1cncnc1 | – | – | – | inhibition at 273 µM (Homo sapiens [3]): 46%
28 | O=C(O)CCCO/N=C(/c1ccccc1)c1cnccn1 | – | – | – | inhibition at 273 µM (Homo sapiens [3]): 19%
29 | O=C(O)CCCCO/N=C(/c1ccccc1)c1cncnc1 | 191 | 7.2 | 0.573 | –
30 | O=C(O)CCCCO/N=C(\c1ccnnc1)c1cccc(C(F)(F)F)c1 | 30 | 1.8 | 6.63 | –
31 | O=C(O)CCCCCO/N=C(\c1ccccc1)c1ncccn1 | – | – | – | inhibition at 273 µM (Homo sapiens [3]): 0%
32 | O=C(O)CCCO/N=C(\c1ccccc1)c1cnccn1 | – | – | – | inhibition at 273 µM (Homo sapiens [3]): 47%
33 | O=C(O)CCCCO/N=C(\c1cncnc1)c1cccc(C(F)(F)F)c1 | 12 | 0.36 | 6.1 | –
34 | O=C(O)CCCCCO/N=C(\c1ccnnc1)c1cccc(C(F)(F)F)c1 | – | 21 | > 10 | inhibition at 291 µM (Homo sapiens [4]): 26%
35 | O=C(O)CCCCO/N=C(/c1cccnc1)c1cccc(C(F)(F)F)c1 [RIDOGREL] | 41 | – | 0.007 | –

Now from value to molecule, other results behind:

Row | EC50 (Homo sapiens [1]) [µM] | IC50 (Thromboxane A2 receptor [2]) [µM] | IC50 (Thromboxane-A synthase) [µM] | SMILES | also measured
36 | 32 | 1.5 | 0.039 | O=C(O)CCCCO/N=C(/c1cncnc1)c1cccc(C(F)(F)F)c1 | –
37 | 236 | 25 | > 10 | O=C(O)CCCCCO/N=C(/c1ccccc1)c1ccncn1 | –
38 | 251 | – | – | O=C(O)CCCCCO/N=C(\c1cccc(C(F)(F)F)c1)c1cnccn1 | –
39 | 241 | – | – | O=C(O)CCCCCO/N=C(\c1cccc(C(F)(F)F)c1)c1cccnn1 | –
40 | 291 | – | – | O=C(O)CCCCCO/N=C(\c1cccc(C(F)(F)F)c1)c1ncccn1 | –
41 | 91 | 47 | 0.079 | O=C(O)CCCCO/N=C(\c1ccccc1)c1cnccn1 | –
42 | 272 | 99 | > 10 | O=C(O)CCCCO/N=C(\c1cccc(C(F)(F)F)c1)c1ncccn1 | –
43 | 163 | 13 | 8.8 | O=C(O)CCCCO/N=C(/c1ccccc1)c1ccnnc1 | –
44 | – | – | > 10 | O=C(O)CCCCO/N=C(/c1ccccc1)c1ncccn1 | inhibition at 273 µM (Homo sapiens [3]): 0%
45 | 217 | 71 | > 100 | O=C(O)CCCCO/N=C(/c1ccccc1)c1cccnn1 | –
46 | 59 | 7.1 | 3.8 | O=C(O)CCCCCO/N=C(\c1ccccc1)c1ccnnc1 | –
47 | 65 | 1.5 | 2.9 | O=C(O)CCCCO/N=C(/c1cccc(C(F)(F)F)c1)c1cnccn1 | –
48 | 203 | – | – | O=C(O)CCCCCO/N=C(\c1ccccc1)c1cccnn1 | –
49 | 131 | – | – | O=C(O)CCCCCO/N=C(\c1ccccc1)c1cnccn1 | –
50 | – | 20 | 0.075 | O=C(O)CCCCO/N=C(\c1ccccc1)c1cncnc1 | inhibition at 278 µM (Homo sapiens [5]): 40%
51 | 274 | 30 | > 100 | O=C(O)CCCCO/N=C(\c1ccccc1)c1ccncn1 | –
52 | 19 | 1.4 | > 10 | O=C(O)CCCCO/N=C(\c1cccc(C(F)(F)F)c1)c1ccncn1 | –
53 | 245 | – | – | O=C(O)CCCO/N=C(\c1ccccc1)c1ccnnc1 | –
54 | 81 | 7.7 | > 10 | O=C(O)CCCCCO/N=C(/c1ccccc1)c1ccnnc1 | –
55 | 200 | – | – | O=C(O)CCCCCO/N=C(/c1cncnc1)c1cccc(C(F)(F)F)c1 | –
56 | – | – | > 100 | O=C(O)CCCCO/N=C(\c1ccccc1)c1cccnn1 | inhibition at 278 µM (Homo sapiens [5]): 47%; IC50 (Thromboxane A2 receptor [6]): 104 µM
57 | 71 | 2.5 | > 100 | O=C(O)CCCCO/N=C(/c1cccc(C(F)(F)F)c1)c1ccncn1 | –
